Sampled rows, rich in hits. Any-hit rate of the full collection: about 3.5%.
MEKK2 WT-MEK5 – modulators of MEK5 binding to wildtype MEKK2, primary screen, biochemical, multiplex bead flow cytometry, Alexa488-MEK5 | Mitogen-activated protein kinase kinase kinase 2 (Homo sapiens), Q9Y2U5 | Alexa488-MEK5 binding to MEKK2 WT; actives lie on both sides | hit rate 1.1% among 290,000 | binding response (% of control), % at 10 µM; in the data active means binding response below about 67% or above about 130%
MEKK2mut PB1 HTS – MEK5 binding signal on mutant MEKK2 PB1, primary screen, biochemical, multiplex bead flow cytometry, Alexa488-MEK5. percent response, % at 10 µM. Alexa488-MEK5 binding to MEKK2 mutant. AID 1530, 2009. hit rate 0.35% among 290,000; in the data active means percent response above about 24%, passing the limit was not always enough
MEKK3 PB1 HTS – modulators of MEKK3-MEK5 PB1 binding, primary screen, biochemical, wildtype MEKK3, multiplex bead flow cytometry, Alexa488-MEK5 | Mitogen-activated protein kinase kinase kinase 3 (Homo sapiens), Q99759 | bead-based flow cytometry, Alexa488-MEK5 binding to MEKK3; actives lie on both sides; 0 = blocked by unlabeled MEK5, 100 = vehicle | binding response (% of control), % at 10 µM | hit rate 1.4% among 290,000 | AID 1529, 2009;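 active means binding response more than 3 SD above or below the average of its plate-row segment, actives on both sides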;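 further: Alexa488 bead fluorescence after subtracting the streptavidin-only scavenger bead signal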
ABCB1 block – ABCB1 efflux pump inhibitors, primary screen, cell-based, multiplex, flow cytometry, ABCG2 counter-screen; hit rate 0.067% among 190,000; CCRF-Adr cells, JC-1 efflux; AID 1326, 2008; ATP-dependent translocase ABCB1 (Homo sapiens), P08183; inhibition, % at 6.6 µM; in the data active means inhibition above about 40%;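 further: 0% = vehicle and 100% = reference inhibitor; higher value means more JC-1 retained so stronger ABCB1 efflux block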
ABCG2 inh – ABCG2 efflux pump inhibitors, primary screen, multiplex with ABCB1, IgMXP3 cells, flow cytometry; Broad substrate specificity ATP-binding cassette transporter ABCG2 (Homo sapiens), Q9UNQ0; JC-1 efflux; hit rate 0.1% among 190,000; inhibition, % at 6.6 µM; AID 1325, 2008;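 active means inhibition above 80%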;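 further: 0% = DMSO and 100% = nicardipine control wells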
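Read-out basis: Efflux inhibition in percent versus controls | Test system: ABCG2 IgMXP3 and barcoded ABCB1 CCRF-Adr cell mix | Quantity: 3 million cells/mL in well | Schedule: 10 min at 25 °C | Control set: Nicardipine as high control, DMSO as low control | Reagent: JC-1 as fluorescent efflux pump substrate | Signal: Flow cytometry of retained JC-1 fluorescence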
WT yeast gro inh – growth inhibition of WT strain, primary screen, mitochondrial fusion inhibitor project, WT and mutant strains, chemical genetic. mitochondrial fusion phenotypic screen. inhibition, % at 10 µM. hit rate 2.1% among 190,000; in the data active means inhibition above about 58%; tested in S. cerevisiae
MEKK2wt confirm – modulators of MEK5 binding to wildtype MEKK2, confirmation, biochemical, single concentration, multiplex bead flow cytometry; binding response (% of control), % at 10 µM; shares compounds with MEKK3 PB1 HTS; Alexa488-MEK5 binding to MEKK2 WT; actives lie on both sides; hit rate 2.4% among 5,900; in the data active means binding response below about 16% or above about 210%; inactive means in between
MEKK2mut-MEK5 – mutant MEKK2 PB1-MEK5 binding signal retest – biochemical, single concentration, multiplex bead flow cytometry, confirmation. shares compounds with MEKK3 PB1 HTS. Alexa488-MEK5 binding to MEKK2 mutant. percent response, % at 10 µM. hit rate 2% among 5,900; in the data active means percent response mostly above about 71%, no sharp cut-off; inactive means mostly below about 38%;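 further: higher means compound restores mutant binding toward wildtype level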
MEKK3-MEK5 inh – MEKK3 wild-type PB1 binding to MEK5, inhibitors, confirmation, biochemical, bead multiplex flow cytometry, single concentration, wildtype; hit rate 1.8% among 5,900; shares compounds with MEKK3 PB1 HTS; binding response (% of control), % at 10 µM; AID 1894, 2009; Alexa488-MEK5 binding to MEKK3; active compounds read low;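 active means binding response below 72% of control, or above a set upper limit, though filed actives all read lower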;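 further: 100% = DMSO only wells and 0% = binding blocked by excess unlabeled MEK5; lower values mean stronger disruption of MEK5 binding to MEKK3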
The depositor's hits bear a star; x = not tested or not shown; [ ] = remark or other dose.

SMILES | MEKK2 WT-MEK5 | MEKK2mut PB1 HTS | MEKK3 PB1 HTS | ABCB1 block | ABCG2 inh | WT yeast gro inh | MEKK2wt confirm | MEKK2mut-MEK5 | MEKK3-MEK5 inh
Cc1ccc(C(=O)/C=C/c2c[nH]c3ccccc23)cc1 | 102 | -3 | 101 | 0 | 2 | 32 | x | x | x
CCCOc1ccc(C(=O)CCC(=O)OCC(=O)Nc2ccc(OCC)cc2)cc1 | 108 | 3 | 97 | x | x | x | x | x | x
CCCCCc1ccc(OCCOCCn2c[n+](C)c3ccccc32)c(CCCCC)c1 | 232* | 23 | 79 | -2 | 6 | 96* | 186 | 52 | 106
O=[N+]([O-])c1ccc(P(=O)(Cc2ccccc2)c2ccccc2O)cc1 (stereo not drawn) | 101 | 1 | 103 | x | x | x | x | x | x
CCCCc1nc2sc3c(SCCN(C)C)ncnc3c2c2c1CCC2 | 152* | 29 | 100 | x | x | x | 198 | 63 | 106
CC1CCCN(C(=O)C2CCN(CCCc3ccccc3)CC2)C1 (stereo not drawn) | 98 | -5 | 79*[inhibitor] | 2 | 59 | -6 | 99 | -2 | 94
COc1cccc(NC(=O)c2ccc(NCCCN3CCC(C)CC3)c([N+](=O)[O-])c2)c1 | 130 | 11 | 100 | 0 | 2 | 6 | x | x | x
CC(=O)N1c2ccc(S(=O)(=O)NCC3CCC(C(=O)Nc4cccc(C)n4)CC3)cc2CC1C (stereo not drawn) | 102 | 3 | 102 | x | x | x | x | x | x
C[C@@H]1C[C@H]2[C@@H]3CCC4=CC(=O)C=C[C@]4(C)[C@@]3(F)[C@@H](O)C[C@]2(C)[C@H]1C(=O)CO | 99 | 8 | 122* | 0 | 0 | 0 | 102 | 3 | 107
O=C(CSCc1ccccc1Cl)N1CCN(c2ccccn2)CC1 | 100 | 2 | 99 | 1 | 5 | -4 | x | x | x
CC(=O)c1ccc(NC(=O)C(C)n2c3ccccc3c3nc(=O)cc(C)n32)cc1 (stereo not drawn) | 52 | -17 | 44*[inhibitor] | x | x | x | 103 | -3 | 103
O=C(OCC(=O)N1CCN(Cc2ccccc2)CC1)c1ccc(Cl)cc1 | 6.0*[inhibitor] | -42 | 4.0*[inhibitor] | 0 | 1 | 48 | 99 | -3 | 98
CS(=O)(=O)N(CCCC(=O)N1CCCCCC1)c1cccc(Cl)c1 | 122 | 37* | 119 | x | x | x | 102 | -3 | 100
Cc1cc(NCCCN2CCOCC2)n2ncc(-c3ccccc3)c2n1 | 90 | -17 | 79 | 1 | 7 | 6 | x | x | x
COCc1c(C#N)c(NCCc2ccccc2)nc(C)c1[N+](=O)[O-] | 106 | 1 | 128* | 0 | 7 | 12 | -1.0*[inhibitor] | -29 | 0.0*
CCn1c(SCC(=O)OC)nnc1-c1c[nH]c2ccccc12 | 116 | 22 | 129* | x | x | x | 100 | 3 | 100
O=C(Nc1ccccn1)C1(c2cccs2)CCOCC1 | 92 | -1 | 90 | 0 | -1 | 3 | x | x | x
COc1ccc(C(=O)NCc2nnc(SCC(=O)Nc3ccccc3F)o2)cc1 | 3.0*[inhibitor] | -67 | 3.0*[inhibitor] | 0 | 5 | -8 | 105 | 5 | 102
